Shown are actives, neighbours in structure and some others; about 2.7% of the full set was active somewhere.
Hep lipid drop: hepatic lipid droplet formation modulation; AML12 mouse hepatocytes, oleate lipid droplets, BODIPY imaging; inhibition, % at 6.5 µM; actives 0.4% (n = 240,000);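 active = lipid droplet intensity inhibited by at least 50%, with more than 500 cells counted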
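Test system: AML12 hepatocytes (mouse); reagent: oleate loading, 100 µM; dosing: one dose, 6.5 µM compound; incubation: overnight exposure; signal: fluorescence imaging, 20x objective, two fields per well; read-out basis: % inhibition of corrected integrated BODIPY droplet signal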
HTR2A ag: mouse HTR2A agonism via beta-arrestin recruitment | P35363 | CHO-K1 mHTR2A beta-arrestin complementation, luminescence; percent of 30 µM serotonin response | activation, % at 7.6 µM | actives 0.66% (n = 360,000);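 active = activation above a run cutoff, the mean activation of all tested compounds plus 3 SD, cut at about 14% in these data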;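 also: 0% = plate median of compound wells and 100% = 30 µM serotonin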
MC4R antag cAMP: antagonists of human melanocortin 4 receptor (MC4R). P32245. MC4R-expressing cells, MTII-stimulated cAMP, LANCE TR-FRET. inhibition, % at 6.5 µM. actives 0.48% (n = 360,000);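 active = inhibition above its plate's cutoff, the mean of tested wells on that plate plus 3 SD, cut at about 29% in these data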;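 also: 0% = Melanotan II alone and 100% = Melanotan II plus saturating MCL0020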
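System: U2OS cells stably expressing human melanocortin 4 receptor (MC4R). Reagent: Melanotan II challenge after compound preincubation. Doses: 6.5 µM. Times: 30-min compound, 1-h challenge, 1-h detection, room temperature. Measured by: TR-FRET with Eu-cAMP and labeled anti-cAMP, 671 nm. Replicates: singlicate.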
MC4R ag barr: agonists of human melanocortin 4 receptor (MC4R) beta-arrestin; P32245; U2OS MC4R beta-arrestin complementation, luminescence; percent of melanotan II response, DMSO zero; activation, % at 8.9 µM; actives 0.98% (n = 360,000);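 active = activation above a per-plate cutoff, the mean activation of sample wells on that plate plus 3 SD, cut at about 8% in these data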
NTR1 ag: activates human neurotensin receptor 1 | NTR1-U2OS beta-arrestin-GFP spot imaging, agonist mode | activation, % at 20 µM | actives 0.17% (n = 330,000);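 active = activation at or above 40% of the spot to cytoplasm intensity ratio, with at least 20 cells analyzed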;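 also: 0% = DMSO without peptide and 100% = 100 nM NTR1 peptide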
PREPL inhibitor: human PREPL enzyme inhibition | recombinant PREPL, fluorescence polarization activity-based probe | Q4J6C6 | inhibition, % at 5.96 µM | actives 0.68% (n = 320,000); in the data active = inhibition above about 43%;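 also: 0% = enzyme with DMSO and 100% = wells lacking enzyme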
Target sequence (Q4J6C6 whole entry, looked up): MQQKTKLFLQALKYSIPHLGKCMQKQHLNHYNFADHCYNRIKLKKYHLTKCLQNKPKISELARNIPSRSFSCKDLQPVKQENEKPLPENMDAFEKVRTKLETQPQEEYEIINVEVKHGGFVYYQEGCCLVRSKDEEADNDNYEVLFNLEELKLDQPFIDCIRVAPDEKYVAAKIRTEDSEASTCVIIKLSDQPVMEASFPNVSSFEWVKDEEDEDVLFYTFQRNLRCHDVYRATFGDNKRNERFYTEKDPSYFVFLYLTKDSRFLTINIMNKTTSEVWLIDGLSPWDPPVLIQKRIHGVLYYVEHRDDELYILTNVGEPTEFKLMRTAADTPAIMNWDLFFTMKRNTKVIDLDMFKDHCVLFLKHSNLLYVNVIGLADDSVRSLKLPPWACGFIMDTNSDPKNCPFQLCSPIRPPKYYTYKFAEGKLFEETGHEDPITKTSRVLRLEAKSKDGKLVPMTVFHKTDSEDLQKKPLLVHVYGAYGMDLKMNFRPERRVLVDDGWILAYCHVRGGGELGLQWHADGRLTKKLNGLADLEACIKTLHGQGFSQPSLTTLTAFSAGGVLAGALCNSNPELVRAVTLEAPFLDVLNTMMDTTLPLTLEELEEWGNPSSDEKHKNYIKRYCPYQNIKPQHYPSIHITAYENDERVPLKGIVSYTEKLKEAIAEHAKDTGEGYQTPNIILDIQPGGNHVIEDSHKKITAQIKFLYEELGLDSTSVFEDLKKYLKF
MOR ag counter: activates human mu opioid receptor in HTR2A counterscreen; shares compounds with HTR2A ag; U2OS OPRM1 beta-arrestin PathHunter, luminescence; DMSO 0%, DAMGO 9.3 µM 100%; activation, % at 9.3 µM; actives 5.3% (n = 2,300); AID 624380;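 active = mean activation above the mean of DMSO-only wells plus 3 SD, cut at about 0.5% in these data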
m5-HT2A ag conf: confirmation of mouse HTR2A serotonin receptor agonists. shares compounds with HTR2A ag. CHO-K1 PathHunter beta-arrestin recruitment, luminescence; DMSO 0%, 30 µM serotonin 100%. activation, % at 7.6 µM. actives 19% (n = 2,300);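 active = mean activation across triplicates above the hit threshold derived in the original primary screen, cut at about 15% in these data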
* hit, by the source's call; . = no result shown.

SMILES	Hep lipid drop	HTR2A ag	MC4R antag cAMP	MC4R ag barr	NTR1 ag	PREPL inhibitor	MOR ag counter	m5-HT2A ag conf
CC1CC(=O)c2ccccc2C1C (stereo unspecified)	.	1.1	0.8	-2.3	.	.	.	.
CCC(=O)Nc1c(-c2ccc3ccccc3c2)nc2ccccn12	1.9	-5.7	21.8	1.1	-1.2	10.4	.	.
O=C(NC1CCCCC1)C1CCCN1S(=O)(=O)c1cccc2nsnc12 (stereo unspecified)	.	3.4	3.1	-1.5	-1.1	7.0	.	.
C#CCNC(=O)C1=C[C@@H](C)[C@H](CCCO)[C@@H](OCC)O1	.	5.8	2.0	1.7	-3.4	6.1	.	.
COc1ccc(CNC(=O)c2cnn3c(C(F)F)cc(C)nc23)cc1OC	5.0	2.3	-9.8	0.4	0.7	2.1	.	.
COc1ccc(CC(=O)OCC(=O)Nc2ncc(Cl)c(C)c2Cl)cc1	.	14.6*	1.5	-0.8	-0.6	.	-0.4	-2.9
Cc1cc(C)n2nc(SCC(=O)NC3CCCC(C)C3C)nc2n1 (stereo unspecified)	-4.9	11.5	1.5	1.1	0.3	19.0	.	.
CCOC(=O)Cc1csc(NC(=O)c2sc3nc4ccc(CC)cc4cc3c2N)n1	.	2.0	-3.9	1.0	-0.7	11.9	.	.
O=C(NCCCc1ccccc1)c1cccc(S(=O)(=O)N2CCOCC2)c1	.	15.4*	13.4	-1.7	-1.2	6.1	-0.2	-2.1
CCCn1nc(C(=O)Nc2nc(-c3ccccn3)cs2)c2ccccc2c1=O	.	22.9*	-1.9	-1.0	5.7	-19.4	-0.3	-4.7
CCn1cc(CN2CCN(Cc3ccsc3)C(CCO)C2)cn1 (stereo unspecified)	-9.0	15.1*	9.0	0.2	0.7	6.5	-0.3	5.1
O=C(CSc1n[nH]c(-c2ccccn2)n1)Nc1ccccc1	-8.3	14.8*	-3.1	-3.4	1.4	2.0	-0.5	-5.3
COC(=O)Cc1ccc(NC(=S)N2CCN(c3cccc(O)c3)CC2)cc1	-5.9	24.5*	-7.0	-0.3	3.1	7.3	-0.3	2.7
Cc1cc(C)n2nc(SC(C)C(=O)N(C)c3ccccc3)nc2n1 (stereo unspecified)	.	-1.4	2.3	-0.9	1.1	3.0	.	.
NC(=O)c1cc(S(=O)(=O)N2CCN(c3cccc(Cl)c3)CC2)cs1	2.8	14.6*	-3.5	0.3	1.6	-32.0	-0.3	-4.3
COc1ccc(Cl)cc1NC(=O)C(=O)N/N=C/c1cc(C)n(-c2ccc(C)cc2)c1C	6.7	17.6*	-0.4	-1.2	2.6	6.9	-0.6	-4.0
COC(=O)C1=CN(Cc2ccc(OC)c(OC)c2)C=C(C(=O)OC)C1c1ccccc1F	-1.8	16.8*	0.7	-0.8	0.0	.	-0.7	2.7
Cc1ccc(SCCNC(=O)C(C)C)cc1	1.0	16.4*	-0.7	-0.5	0.7	1.8	-0.6	-5.2
CC1(C)CC(=O)C(C(=O)c2ccccc2)C(=O)C1	-9.6	18.7*	-2.7	-2.4	0.9	6.3	-0.3	-1.2
O=S(=O)(O)c1cc(OS(=O)(=O)c2ccccc2)cc2ccccc12	0.7	4.2	9.9	-1.8	-0.7	7.8	.	.
CCO[C@H]1OC(C(=O)O)=C[C@@H](c2ccccc2)[C@@H]1CCCO	.	15.4*	4.7	-1.6	5.8	8.1	-0.1	-1.4
O=C(C[n+]1cc(-c2ccccc2)n2c1CCC2)Nc1nc(-c2ccccc2)cs1	-6.4	5.2	5.5	-1.5	0.4	-21.6	.	.
COc1ccc(Br)cc1/C=N/n1nnnc1N	5.7	0.5	6.5	-1.4	0.0	6.2	.	.
Cc1ccc(NC(=O)c2ccc(-n3cccn3)c([N+](=O)[O-])c2)cc1	.	-3.9	-2.5	-1.8	1.0	4.7	.	.
CC1CCN(c2nc3c(c(=O)[nH]c(=O)n3C)n2Cc2ccccc2)CC1	.	0.0	-1.8	-0.8	2.3	14.5	.	.
SMILES	Hep lipid drop	HTR2A ag	MC4R antag cAMP	MC4R ag barr	NTR1 ag	PREPL inhibitor	MOR ag counter	m5-HT2A ag conf
CCOC(=O)C(NC(=O)C1C(C)N1S(=O)(=O)c1ccc(C)cc1)C(=O)OCC (stereo unspecified)	2.2	16.4*	5.8	-1.6	0.7	-1.2	-0.5	-3.2
Cc1ccc(C(=O)NCc2ccc3c(c2)OCO3)c(Cl)c1	.	2.0	3.2	-1.3	.	.	.	.
O=C(CSc1ccc(-c2ccc(F)cc2)nn1)NCc1ccco1	-7.8	1.9	4.4	-1.6	-1.5	-12.8	.	.
O=P(Nc1ccccc1)(Nc1ccccc1)c1ccccc1	.	14.9*	2.1	-1.1	.	.	-0.7	-2.8
CCCCn1c(/N=C/c2c[nH]c3ccccc23)nc2ccccc21	.	2.1	-4.0	6.6	21.6	1.9	.	.
C[C@H](OC(=O)c1[nH]cnc1C(=O)N1CCN(C(=O)OC(C)(C)C)CC1)c1ccccc1	.	-3.4	4.0	-2.2	-2.7	4.1	.	.
O=[N+]([O-])c1cccc(S(=O)(=O)NCCc2cn3ccccc3n2)c1	-0.6	15.1*	-3.4	3.6	-0.4	-2.3	-0.5	-1.9
Cc1cnc(CNC(=O)C2CCC(=O)N(Cc3ccc(Cl)cc3)C2)[nH]1 (stereo unspecified)	-4.7	13.6	6.3	-0.7	-1.0	-3.4	.	.
CCCS(=O)(=O)NC(=O)C1(C)CCN1C(=O)Cc1ccc(-c2ccccc2)cc1 (stereo unspecified)	.	17.5*	-0.8	-1.9	.	.	-0.2	2.7
COCC(C)n1c(C)cc(C(=O)COC(=O)c2cnc(Cl)c(Cl)c2)c1C (stereo unspecified)	.	15.4*	13.2	-1.8	11.7	15.5	-0.5	-2.3
CCOC(=O)C(=CNc1ncccc1C)C(=O)OCC	14.5	22.9*	1.6	-0.5	-0.6	-2.4	-0.6	1.4
CN(C(=O)CN1C(=O)NC2(CCc3ccccc32)C1=O)C1CCS(=O)(=O)C1 (stereo unspecified)	.	18.4*	3.2	-1.8	-0.2	14.7	-0.6	-1.6
COc1ccccc1C(=O)NNC(=O)C1CC=CCC1 (stereo unspecified)	-2.0	18.8*	-6.0	-1.6	0.5	19.1	-0.6	0.7
COc1cc(C(=O)N/N=C/c2cn(Cc3ccccc3)c3ccccc23)ccc1O	-39.5	-15.8	-3.3	-2.7	2.2	.	.	.
CC(=O)Nc1ncc(Sc2ccc([N+](=O)[O-])cc2)s1	.	20.1*	-3.7	-3.0	.	.	-0.3	-3.5

Assay outcomes: PubChem BioAssay, several laboratories
